According to ChEMBL document CHEMBL1155263, “Anti-tumor and anti-angiogenic activity of novel hydantoin derivatives: Inhibition of VEGF secretion in liver metastatic osteosarcoma cells” (Bioorg Med Chem, 2009):
Calls of active or inactive are those of the source. The rule behind the calls is not given here.

Experiments:
[1] = tested on: SK-OV-3; test: Antiproliferative activity against human SKOV3 cells after 48 hrs; assay type: functional, cell-based
Outline: (§1)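 Cells seeded at 15,000/well and incubated overnight at 37 °C, then switched to medium containing compound in µg/mL concentrations. Incubation was 48 h at 37 °C, 5% CO2, then 2 h with WST-type TetraColor One. A450 gave % viability, reported as % inhibition of proliferation, mean of four replicates.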

[2] = tested on: OVSAHO; test: Antiproliferative activity against human OVSAHO cells after 48 hrs; assay type: functional, cell-based; outline: as §1
[3] = tested on: LM8; test: Antiproliferative activity against mouse LM8 cells after 48 hrs; assay type: functional, cell-based; outline: as §1
[4] = tested on: LM8G7; test: Antiproliferative activity against mouse LM8G7 cells after 48 hrs; assay type: functional, cell-based; outline: as §1
[5] = (§2) Antiproliferative activity against VEGF expressing mouse LM8G7 cells assessed as cell index every 10 mins by RT-CES method; assay type: functional, cell-based
Outline: (§3)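 LM8G7 seeded at 10,000 cells/well on electronic-sensing e-plates; about 24 h later, in log phase, medium with various compound concentrations or DMSO control was added. Impedance cell index was recorded every 10 min and plotted against time. IC50 was obtained by non-linear regression of concentration–response curves.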

[6] = tested on: LM8G7; test: as §2; assay type: functional, cell-based; outline: as §3
[7] = tested on: Endothelial cell; test: Antiangiogenic activity in mouse endothelial cells assessed as inhibition of tube formation at 50 uM after 18 hrs by microscopic analysis in presence of VEGF; assay type: functional, cell-based
Outline: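 UV♀2 mouse endothelial cells, 100 µL suspension at 4 × 10⁵ cells/mL, seeded onto Matrigel solidified 30 min at 37 °C, with or without compound (50 µM) and VEGF (2 ng/mL); DMSO 0.1% vehicle. After 18 h, reorganization of the sub-confluent monolayer into capillary-like tubes in 3-D Matrigel was photographed by light microscopy.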

[8] = Inhibition of VEGF secretion in mouse LM8G7 cells at 56 uM after 48 hrs by immunoassay; assay type: functional; conditions: LM8G7, 48 h
Outline: (§4)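 LM8G7 (1 × 10⁶ cells/well) in 6-well plates were incubated 24 h, then given serum-free medium with compound at 56, 102 or 204 µM for 48 h at 37 °C. Supernatant was centrifuged 5000 rpm, 5 min, 4 °C and protein measured by BCA. Mouse VEGF was quantified by sandwich ELISA against a recombinant VEGF standard (HRP detection, A450).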

[9] = Inhibition of VEGF secretion in mouse LM8G7 cells at 102 uM after 48 hrs by immunoassay; assay type: functional; conditions: LM8G7, 48 h; outline: as §4
[10] = Inhibition of VEGF secretion in mouse LM8G7 cells at 204 uM after 48 hrs by immunoassay; assay type: functional; conditions: LM8G7, 48 h; outline: as §4

| SMILES | Activity [1] | Activity [2] | Activity [3] | Activity [4] | IC50 [5] | Activity [6] | inhibition [7] | inhibition at 56 µM [8] | inhibition at 102 µM [9] | inhibition at 204 µM [10] |
| --- | --- | --- | --- | --- | --- | --- | --- | --- | --- | --- |
| CS(=O)(=O)c1ccc(CN2C(=O)NC3(CC4CCC(C3)N4Cc3cccc(F)c3)C2=O)cc1 (stereo unspecified) | Active | Active | Active | Active | 102 µM | Dose-dependent effect |  |  |  |  |
| CS(=O)(=O)c1ccc(CN2C(=O)NC3(CC4CCC(C3)N4Cc3ccc(F)c(F)c3)C2=O)cc1 (stereo unspecified) | Active | Active | Active | Active | 13 µM | Dose-dependent effect | Active | 23.8% | 46.7% | 63.9% |
